# Where “and” joins values, the source holds several entries; their conditions need not be identical. Equal entries are not always repeated.
# What was measured:
# [1] = target: Protein farnesyltransferase (Bos taurus, UniProt P29702+P49355); experiment: In vitro inhibitory activity against farnesyltransferase (FTase); format: protein-complex assay
# Outline: (§1)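 FTase and GGTase1 enzymes purified from bovine brain; inhibition measured in vitro by scintillation proximity assay (SPA), IC50 determined.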
# [2] = Oral bioavailability in rat; format: ADME, organism-based; conditions: in vivo
# [3] = Half-life time in rat was determined; format: ADME, organism-based; conditions: in vivo
# NIH3T3 [4] = experiment: Effective concentration against Ha-RAS processing in NIH3T3 ras-transformed cells; format: functional, cell-based; conditions: Mus musculus
# [5] = target: Geranylgeranyl transferase type I (Bos taurus, UniProt P29702+Q5EAD5); experiment: In vitro inhibition of geranylgeranyltransferase.; format: protein-complex assay; outline: as §1
# NIH3T3 [6] = experiment: Inhibitory activity against NIH3T3 ras-transformed cells at 1 uM; format: functional; conditions: Mus musculus
Compound,IC50 [1],IC50 [5] [nM],further results
Cc1ccccc1-c1cc(NCc2cncn2C)ccc1C#N,1000 nM,,
Cn1cncc1CN(Cc1cccc(C#N)c1)c1ccc(C#N)c(-c2cccc3ccccc23)c1,,150,bioavailability [2]: 10%; half-life [3]: < 1 h; EC50 (NIH3T3 [4]): 50 nM
Cc1ccccc1-c1cc(N(Cc2ccccc2)Cc2cnc[nH]2)ccc1C#N,84 nM,,
Cn1cncc1CN(c1ccc(C#N)c(-c2cccc3ccccc23)c1)S(=O)(=O)c1ccccc1,18 nM,1900,
Cn1cncc1CN(C(=O)c1ccccc1)c1ccc(C#N)c(-c2cccc3ccccc23)c1,14 nM,310,
Cc1ccccc1-c1cc(C(OCc2ccccc2)c2cncn2C)ccc1C#N (stereo not given),65 nM,,
Cn1cncc1CN(Cc1ccccc1)c1ccc(C#N)c(-c2cccc3ccccc23)c1,1.5 nM and 11 nM,,
NC(=O)N1CCC(CC(=O)N2CCC([C@H]3c4ncc(Br)cc4CCc4cc(Cl)cc(Br)c43)CC2)CC1 [LONAFARNIB],7.8 nM,,EC50 (NIH3T3 [4]): 160 nM
Cn1cncc1[C@@](N)(c1ccc(Cl)cc1)c1ccc2c(c1)c(-c1cccc(Cl)c1)cc(=O)n2C [TIPIFARNIB],0.57 nM,,EC50 (NIH3T3 [4]): 2 nM

# The next lines start with results.
IC50 [1],IC50 [5] [nM],Compound,further results
0.37 nM,650,Cn1cncc1CN(Cc1ccnc(C#N)c1)c1ccc(C#N)c(-c2cccc3ccccc23)c1,EC50 (NIH3T3 [4]): 80 nM
10 nM,1000,Cc1ccccc1-c1cc(N(Cc2ccc(C#N)cc2)Cc2cncn2C)ccc1C#N,inhibition at 1 µM (NIH3T3 [6]): 29%
11 nM,,Cc1ccccc1-c1cc(N(Cc2ccccc2)Cc2cncn2C)ccc1C#N,
0.97 nM,1200,Cc1ccccc1-c1cc(N(Cc2cccc(C#N)c2)Cc2cncn2C)ccc1C#N,EC50 (NIH3T3 [4]): 70 nM
1.5 nM,1000,Cn1cncc1CN(Cc1ccc(C#N)cc1)c1ccc(C#N)c(-c2cccc3ccccc23)c1,inhibition at 1 µM (NIH3T3 [6]): 64%
1.9 nM,180,Cn1cncc1CN(c1ccc(C#N)c(-c2cccc3ccccc23)c1)C1CCCCC1,
1 nM,,CCCCN(CCC1CCCCC1)Cc1ccc(C(=O)N[C@@H](CCSC)C(=O)O)c(-c2ccccc2C)c1,
0.45 nM,230,Cn1cncc1CN(Cc1cccc(Cl)c1)c1ccc(C#N)c(-c2cccc3ccccc23)c1,inhibition at 1 µM (NIH3T3 [6]): 45%
